The results in this text go back to ChEMBL document CHEMBL2384930, “Interventional effects of plumbagin on experimental ulcerative colitis in mice” (J Nat Prod, 2013).

The source made the active and inactive calls. The calls are words filed in the database; no cut-off is given here.

Series [1] concerns Mus musculus. The experiment in a line: Antiinflammatory activity in C57-B16/J mouse chronic DSS-induced ulcerative colitis model assessed as decrease in serum IFNgamma level at 10 mg/kg administered for total of 3 weeks for alternative weeks with water measured after 63 days by ELISA relative to DSS-treated control. Type of series: functional, organism-based. Also noted: dose 10 mg/kg. The method in brief: (§1)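 Chronic model, 63 days: three cycles of 1 week 3% DSS, then 1 week of compound in drinking water, then 1 week of water. Serum from clotted blood (overnight, 3000g 10 min) analysed by sandwich ELISA with capture/detection antibodies, streptavidin-HRP and substrate, read at 450 nm. Means ± SE, n = 8−10, one-way ANOVA with Tukey test.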
A general note: In an ELISA, binding on a coated surface is turned into a signal by an enzyme label.

Series [2] has as its system Mus musculus. The experiment in a line: Antiinflammatory activity in C57-B16/J mouse chronic DSS-induced ulcerative colitis model assessed as decrease in serum TNFalpha level at 10 mg/kg administered for total of 3 weeks for alternative weeks with water measured after 63 days by ELISA relative to DSS-treated control. Type of series: functional, organism-based. Details: dose 10 mg/kg. The method in brief: as §1

In series [3] the test system is Mus musculus. The experiment in a line: Antiinflammatory activity in C57-B16/J mouse DSS-induced ulcerative colitis model assessed as restoration of submucosa at 10 mg/kg by hematoxylin-eosin staining-based microscopic analysis. Also noted: dose 10 mg/kg. It is filed as functional, organism-based. The essentials:
(§2)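 Female C57-BL6/J mice, 8−10 weeks old, given 3% (w/v) DSS in drinking water. Compound dissolved in ethanol and mixed into drinking water, given ad libitum. Colorectal sections stained with hematoxylin and eosin and examined at 400× for crypts, goblet cells, submucosa and monocyte aggregation.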

The test system of series [4] is Mus musculus. The experiment in a line: Toxicity in C57-B16/J mouse DSS-induced ulcerative colitis model assessed as circulating CD14+/CD16- level at 6 to 10 mg/kg by flow cytometric analysis relative to DSS-treated control. Type of series: organism-based. Details: dose 6-10 mg/kg. To be noted: in vivo. The essentials: (§3)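 Acute model: female C57-BL6/J mice, 8−10 weeks old, given 3% (w/v) DSS in drinking water, with bottles refilled at days 3 and 5. Oral dosing in drinking water (6, 8, 10 mg/kg, ethanol-dissolved) from day 6. Whole blood stained with anti-CD14-FITC/anti-CD16-PE for 30 min in the dark, RBC-lysed, then flow cytometry. Classic CD14+/CD16−, inflammatory CD14+/CD16+; n = 8.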
For orientation: A flow cytometer gives signals particle by particle.

In series [5] the test system is Mus musculus. The experiment in a line: Antiinflammatory activity in C57-B16/J mouse chronic DSS-induced ulcerative colitis model assessed as suppression of clinical symptoms at 8 to 10 mg/kg administered for total of 3 weeks for alternative weeks with water measured after 63 days. It is filed as functional, organism-based. The method in brief:
(§4)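 Chronic model in female C57-BL6/J mice: three 3-week cycles of DSS, compound in drinking water and plain water, over 63 days. Mice euthanized by isoflurane overdose and colon length measured (cm). Clinical index scored from body weight change, colorectal length, stool consistency, occult blood and prolapse; n = 10. Statistics by ANOVA with Tukey test.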

In series [6] the test system is Mus musculus. The experiment in a line: Antiinflammatory activity in C57-B16/J mouse DSS-induced ulcerative colitis model assessed as restoration of goblet cells at 10 mg/kg by hematoxylin-eosin staining-based microscopic analysis. Type of series: functional, organism-based. Details: dose 10 mg/kg. The essentials:
as §2

Series [7] deals with Mus musculus. The experiment in a line: Antiinflammatory activity in C57-B16/J mouse DSS-induced ulcerative colitis model assessed as reduction in monocyte aggregation at 10 mg/kg by hematoxylin-eosin staining-based microscopic analysis. It is filed as functional, organism-based. Details: dose 10 mg/kg. The method in brief:
as §2

Series [8] in a line: Oral bioavailability in rat. Type of series: ADME, organism-based. To be noted: in vivo.
Series [9] concerns Mus musculus. The experiment in a line: Antiinflammatory activity in C57-B16/J mouse DSS-induced ulcerative colitis model assessed as restoration of crypts at 10 mg/kg by hematoxylin-eosin staining-based microscopic analysis. Details: dose 10 mg/kg. Type of series: functional, organism-based. The essentials: as §2
The subject of series [10] is Mus musculus. The experiment in a line: Antiinflammatory activity in C57-B16/J mouse DSS-induced ulcerative colitis model assessed as reduction of inflammatory CD14+/CD16+ level in peripheral blood at 6 to 10 mg/kg by flow cytometric analysis relative to DSS-treated control. Type of series: functional. Details: scale not given: the % may be the effect or the level left. To be noted: dose mg/kg 6-10. The method in brief:
as §3

Series [11] concerns Mus musculus. The experiment in a line: Antiinflammatory activity in C57-B16/J mouse acute DSS-induced ulcerative colitis model assessed as reversal of body weight loss at 6 to 10 mg/kg administered on day 6 measured up to day 12. It is filed as functional, organism-based. The essentials:
(§5)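 Acute model: female C57-BL6/J mice, 8−10 weeks old, given 3% (w/v) DSS in drinking water. Dosing in drinking water ad libitum at 6, 8 or 10 mg/kg (ethanol stock) from day 6. Vehicle control received ethanol-water. Body weight recorded every other day as percent change. Disease index scored from weight change, stool consistency (1–4), fecal occult blood and prolapse; n = 10.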

The subject of series [12] is Mus musculus. The experiment in a line: Antiinflammatory activity in C57-B16/J mouse DSS-induced ulcerative colitis model assessed as reduction of inflammatory CD14+/CD16+ level in peripheral blood at 8 to 10 mg/kg by flow cytometric analysis relative to DSS-treated control. Type of series: functional. To be noted: dose mg/kg 8-10. The method in brief: as §3
The test system of series [13] is Mus musculus. The experiment in a line: Antiinflammatory activity in C57-B16/J mouse chronic DSS-induced ulcerative colitis model assessed as decrease in serum IL-17 level at 10 mg/kg administered for total of 3 weeks for alternative weeks with water measured after 63 days by ELISA relative to DSS-treated control. It is filed as functional, organism-based. Also noted: dose 10 mg/kg. The method in brief:
as §1

Series [14] concerns Mus musculus. The experiment in a line: Antiinflammatory activity in C57-B16/J mouse chronic DSS-induced ulcerative colitis model assessed as decrease in serum IL-17 level at 8 mg/kg administered for total of 3 weeks for alternative weeks with water measured after 63 days by ELISA relative to DSS-treated control. It is filed as functional, organism-based. Also noted: dose 8 mg/kg. The essentials: as §1

In series [15] the test system is Mus musculus. The experiment in a line: Antiinflammatory activity in C57-B16/J mouse chronic DSS-induced ulcerative colitis model assessed as restoration of colon size at 6 to 10 mg/kg administered for total of 3 weeks for alternative weeks with water measured after 63 days. It is filed as functional, organism-based. The essentials: as §4
For series [16], the system named is Mus musculus. The experiment in a line: Antiinflammatory activity in C57-B16/J mouse acute DSS-induced ulcerative colitis model assessed as suppression of clinical symptoms at 8 to 10 mg/kg administered on day 6 measured up to day 12. It is filed as functional, organism-based. The essentials:
as §5

For `CC1=CC(=O)c2c(O)cccc2C1=O` [PLUMBAGIN], the outcome with Mus musculus [1], in the series on Mus musculus [2], in the series on Mus musculus [3], in the series on Mus musculus [5], in the series with Mus musculus [6] and in the series on Mus musculus [7] was Active. In addition, the result with Mus musculus [9], with Mus musculus [13], with Mus musculus [15] and in the series on Mus musculus [16] was Active. The Activity with Mus musculus [4] is 77%; in the series on Mus musculus [10], 0.3%. This molecule gave a bioavailability in [8] of 38%. The outcome with Mus musculus [11] and in the series on Mus musculus [14] was inactive. Moreover, the “fold change (FC)” value in the series on Mus musculus [12] is reported as more than 3.

As a reminder, the bioavailability is the share of a dose that reaches the circulation, judged against a reference dose that is usually intravenous.
